Test results from ChEMBL document CHEMBL1146066, “4-quinolone derivatives: high-affinity ligands at the benzodiazepine site of brain GABA A receptors. synthesis, pharmacology, and pharmacophore modeling” (J Med Chem, 2006).
pKi: −log10 of the molar value.

How the values were obtained:
[1] = target: GABA-A receptor; anion channel; test: Displacement of [3H]flumazenil from GABA-A receptor in rat cortical membranes; assay type: cell membranes, Membrane
Procedure, shortened: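 Rat cortex was homogenized in Tris-HCl, washed by centrifugation, incubated 30 min at 37 °C, and stored frozen. Assays used ca. 50 µg protein per 0.55 mL in Tris-citrate 50 mM pH 7.1 with 1 nM [3H]flumazenil for 40 min on ice, then filtered. Nonspecific binding came from 1 µM clonazepam.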

[2] = Selectivity for human GABA-Aalpha1 receptor plus beta-2-gamma-2 over GABA-Aalpha3 receptor plus beta2gamma2
[3] = target: T1, GABA A receptor alpha-3/beta-2/gamma-2 (Homo sapiens, UniProt P18507+P34903+P47870); test: Displacement of [3H]Flumazenil from human GABA-Aalpha3 receptor plus beta-2-gamma-2 expressed in HEK293 cells; assay type: cell-based
T1 sequence (P47870 whole entry): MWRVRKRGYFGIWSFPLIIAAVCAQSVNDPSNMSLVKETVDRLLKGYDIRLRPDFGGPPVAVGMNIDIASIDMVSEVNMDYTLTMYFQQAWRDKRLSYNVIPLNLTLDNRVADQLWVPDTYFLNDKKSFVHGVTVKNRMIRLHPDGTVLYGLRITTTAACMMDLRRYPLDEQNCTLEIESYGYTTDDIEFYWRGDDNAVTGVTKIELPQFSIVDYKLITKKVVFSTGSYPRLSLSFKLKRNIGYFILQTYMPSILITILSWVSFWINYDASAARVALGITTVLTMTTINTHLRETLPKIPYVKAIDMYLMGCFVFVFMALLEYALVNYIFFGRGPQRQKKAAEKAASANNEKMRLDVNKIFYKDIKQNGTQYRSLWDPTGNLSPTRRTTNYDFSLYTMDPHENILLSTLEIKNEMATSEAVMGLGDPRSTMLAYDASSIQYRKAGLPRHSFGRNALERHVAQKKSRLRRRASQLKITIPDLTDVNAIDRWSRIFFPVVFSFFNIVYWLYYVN
T1 sequence (P18507 whole entry): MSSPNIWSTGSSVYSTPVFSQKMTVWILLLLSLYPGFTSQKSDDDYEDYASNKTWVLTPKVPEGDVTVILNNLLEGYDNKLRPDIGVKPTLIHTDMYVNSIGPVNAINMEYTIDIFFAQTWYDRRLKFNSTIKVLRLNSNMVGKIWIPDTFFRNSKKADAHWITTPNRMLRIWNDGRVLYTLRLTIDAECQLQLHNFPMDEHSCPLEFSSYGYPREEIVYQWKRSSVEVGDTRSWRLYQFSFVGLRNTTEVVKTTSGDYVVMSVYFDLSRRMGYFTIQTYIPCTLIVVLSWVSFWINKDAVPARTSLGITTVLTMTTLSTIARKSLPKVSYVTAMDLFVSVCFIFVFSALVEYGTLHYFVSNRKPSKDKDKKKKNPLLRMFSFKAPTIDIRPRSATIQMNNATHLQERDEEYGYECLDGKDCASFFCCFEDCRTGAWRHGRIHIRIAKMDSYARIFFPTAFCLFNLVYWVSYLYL
T1 sequence (P34903 whole entry): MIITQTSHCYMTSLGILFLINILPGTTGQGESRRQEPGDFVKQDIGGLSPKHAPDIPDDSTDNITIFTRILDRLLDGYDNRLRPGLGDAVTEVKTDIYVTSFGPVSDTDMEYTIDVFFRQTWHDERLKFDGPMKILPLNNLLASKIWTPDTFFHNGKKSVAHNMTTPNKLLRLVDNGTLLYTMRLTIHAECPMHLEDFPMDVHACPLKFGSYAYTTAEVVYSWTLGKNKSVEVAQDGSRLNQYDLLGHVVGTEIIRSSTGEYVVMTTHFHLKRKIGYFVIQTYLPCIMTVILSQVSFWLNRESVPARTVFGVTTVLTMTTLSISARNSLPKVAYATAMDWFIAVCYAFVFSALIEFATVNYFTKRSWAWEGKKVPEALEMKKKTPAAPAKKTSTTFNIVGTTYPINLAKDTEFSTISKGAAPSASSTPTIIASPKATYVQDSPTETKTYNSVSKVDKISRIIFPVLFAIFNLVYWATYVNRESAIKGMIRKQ
Procedure, shortened: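 Membranes of HEK 293 cells carrying human α1β2γ2S or α3β2γ2S GABAA receptors, ca. 25 µg protein per 0.55 mL assay in Tris-citrate 50 mM pH 7.1. Incubated with 1 nM [3H]flumazenil (87 Ci/mmol) and test substance at 0-4 °C for 40 min, then filtered on GF/C and washed. Nonspecific binding taken with 1 µM clonazepam.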

[4] = target: GABA A receptor alpha-1/beta-2/gamma-2 (Homo sapiens); test: Displacement of [3H]Flumazenil from human GABA-Aalpha1 receptor plus beta-2-gamma-2 expressed in HEK293 cells

Compound | pKi [1] | further results
CCCNC(=O)c1cnc2ccc(Cc3ccccc3)cc2c1O | 10.32 | –
CCCCOC(=O)c1cnc2ccc(CC)cc2c1O | 7.89 | –
CCOC(=O)c1c[nH]c2ccc(Cc3ccccc3)cc2c1=O | – | Ratio Ki [2]: 27
CCOC(=O)c1cnc2ccc(Br)cc2c1O | 7.80 | pKi [3]: 7.59; Ratio Ki [2]: 2; pKi [4]: 7.85
CCc1ccc2ncc(C(=O)OC3CCCC3)c(O)c2c1 | 7.72 | –
CCOC(=O)c1cnc2ccc(Cc3ccccc3)cc2c1O | 8.85 | pKi [3]: 8.14; pKi [4]: 9.57
CCCOC(=O)c1cnc2cc(C)nn2c1O | 6.06 | –
CCCNC(=O)c1cnc2ccc(CC)cc2c1O | 9.59 | –
CCc1ccc2ncc(C(=O)OCC(C)CC)c(O)c2c1 (stereo unspecified) | 7.55 | –
CCOC(=O)c1cnc2ccnn2c1O | < 5.00 | –
CCc1ccc2ncc(C(=O)OC(C)CC(C)C)c(O)c2c1 (stereo unspecified) | 6.53 | –
CCOC(=O)c1c(C)nc2ccc(Br)cc2c1O | 5.38 | –
CCCCNC(=O)c1cnc2ccc(CC)cc2c1O | 9.27 | –
CCCc1ccc2ncc(C(=O)OCC)c(O)c2c1 | 7.77 | –
CCc1ccc2ncc(C(=O)OCC(CC)CC)c(O)c2c1 | 7.04 | –
CCc1ccc2ncc(C(=O)OC(C)C)c(O)c2c1 | 6.67 | –
CCCCOC(=O)c1cnc2ccccc2c1O | 7.27 | –
CCc1ccc2ncc(C(=O)OC(CC)CC)c(O)c2c1 | 5.59 | –
CCOC(=O)c1cnc2ccccc2c1O | 7.11 | –
CCOC(=O)c1cnc2ccc(C(F)(F)F)cc2c1O | 6.91 | –
CCCOC(=O)c1cnc2ccc(CC)cc2c1O | 8.74 | –
CCc1ccc2ncc(C(=O)OCCC(C)C)c(O)c2c1 | 7.55 | pKi [3]: 7.05; Ratio Ki [2]: 22; pKi [4]: 8.39
CCCCCOC(=O)c1cnc2ccc(CC)cc2c1O | 7.46 | –
CCOC(=O)c1cnc2cc(C)nn2c1O | < 5.00 | –
CCc1ccc2ncc(C(=O)O)c(O)c2c1 | 6.68 | –
CCOC(=O)c1cnc2ccc(C(C)C)cc2c1O | 7.82 | –
CCCOC(=O)c1cnc2ccc(Cc3ccccc3)cc2c1O | 9.77 | –
CCOC(=O)c1cnc2ccc(CC)cc2c1O | 7.70 | –
